From PubChem BioAssay
TDP2 inh: blocks human TDP2 phosphodiesterase activity; O95551; recombinant TDP2, T5PNP hydrolysis, p-nitrophenol absorbance 415 nm; inhibition, % at 12.8 µM; actives 0.34% (n = 370,000);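 active = inhibition above the mean of all tested compounds plus 3 SD, set per campaign, cut at about 25% in these data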;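 note: 0% = DMSO with enzyme and 100% = buffer with substrate but no TDP2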
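Assay system: Recombinant human TDP2 | Quantity: 120 nM TDP2 per well | Incubation: 2 h at 37 °C | Signal: Epi absorbance | Evaluation: Percent inhibition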
GSTO1 inh: counter-screen for RBBP9 inhibitors: inhibitors of human GSTO1 | P78417 | recombinant GSTO1, activity-based probe fluorescence polarization | inhibition, % at 5.96 µM | actives 1.1% (n = 300,000);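 active = inhibition above the campaign mean inhibition plus 3 SD, cut at about 35% in these data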;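 note: 0% = GSTO1-1 with DMSO and 100% = wells lacking GSTO1-1 enzyme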
PP5 inh: PP5 (human) phosphatase inhibition; P53041; purified PP5c, OMFP substrate fluorescence; inhibition, % at 6.7 µM; actives 0.18% (n = 320,000); AID 1987;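 active = inhibition above the campaign's mean inhibition across all tested compounds plus 3 SD, cut at about 9.5% in these data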;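 note: 0% = DMSO only and 100% = 100 µM cantharidin control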
PP1 counter: counter-screen for PP5 inhibitors: inhibitors of human PP1-alpha; purified PP1alpha, OMFP fluorescence; inhibition, % at 6.7 µM; actives 0.9% (n = 320,000); P62136;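 active = inhibition above the mean inhibition of all tested compounds plus 3 SD, computed separately for each screening campaign, cut at about 15% in these data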
Target sequence (P62136 whole entry, looked up): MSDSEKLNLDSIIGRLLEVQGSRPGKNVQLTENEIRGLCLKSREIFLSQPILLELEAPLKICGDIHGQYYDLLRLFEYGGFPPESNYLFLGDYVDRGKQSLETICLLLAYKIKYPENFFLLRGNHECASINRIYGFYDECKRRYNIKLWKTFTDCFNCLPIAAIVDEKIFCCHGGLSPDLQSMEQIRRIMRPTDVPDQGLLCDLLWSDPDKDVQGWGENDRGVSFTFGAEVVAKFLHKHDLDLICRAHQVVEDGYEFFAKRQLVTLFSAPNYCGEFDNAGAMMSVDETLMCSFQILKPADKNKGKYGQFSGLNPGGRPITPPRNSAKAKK
Apaf1 inhib: blocks human Apaf-1 apoptosome activity | O14727 | reconstituted apoptosome caspase-3 activity, DEVD-Rh110 fluorescence | inhibition, % at 20 µM | actives 0.71% (n = 330,000); active = inhibition of at least 40% at 20 µM;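 note: plate controls were DMSO wells for no effect and DEVD-CHO caspase inhibitor wells for full effect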
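detection = Rh110 fluorescence intensity | test system = biochemical Apaf-1 apoptosome reconstitution | also added = cytochrome c and DEVD-Rh110 substrate | schedule = 30 min plus 50 min, RT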
PP1 inh confirm: confirmation of human PP1 phosphatase inhibitors. shares compounds with PP1 counter. purified PP1alpha, OMFP substrate fluorescence. inhibition, % at 6.7 µM. actives 52% (n = 1,900). AID 2358;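 active = mean PP1 inhibition above a set limit taken from the earlier primary screen, cut at about 15% in these data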
PP5 counter: inhibits human PP5 phosphatase in PP1 counter-screen; shares compounds with PP1 counter; purified PP5c, OMFP fluorescence; inhibition, % at 6.7 µM; actives 4% (n = 1,900);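 active = mean PP5 inhibition over triplicate wells above about 9.5% taken from the earlier PP1 screen, limit read from the data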
Numbers without * were called inactive; x = no result given. The list is not random: actives were taken first. Their share in the collection is about 2.1%.

SMILES | TDP2 inh | GSTO1 inh | PP5 inh | PP1 counter | Apaf1 inhib | PP1 inh confirm | PP5 counter
CC(=O)N1CCCN(C(=O)CN2C(=O)CC(C)(C)S(=O)(=O)c3ccccc32)CC1 | 5 | x | x | x | x | x | x
CCOc1cccc(OCCn2cnc3ccccc3c2=O)c1 | 8 | 3 | 3 | -1 | 4 | x | x
COc1cc(OC)cc(C(C)c2ccc(C)cc2)c1 (centres undefined) | -2 | x | x | x | x | x | x
COc1ccc(C(=O)CSc2nc(N)nc(SC)c2C#N)cc1 | 1 | -14 | 2 | 27* | 0 | 28* | 0
CCC[C@H]1[C@@H](OC(=O)NCc2ccccc2)CC[C@@]23CCCN2C(=O)CCC[C@@H]13 | 6 | x | x | x | x | x | x
COc1ccc(CCN(C)C(=O)C2CCN(Cc3ccc(C)cc3)CC2)cc1OC | 5 | 2 | 0 | 0 | 2 | x | x
O=C(Nc1ccc(F)cc1)OCc1cn(Cc2ccc(C(F)(F)F)cc2)nn1 | -4 | x | x | x | x | x | x
O=C1CC(=O)N(CCNc2ncc(C(F)(F)F)cc2Cl)C(=O)N1 | 3 | -10 | 3 | 29* | 11 | -2 | -1
CC(=O)Cc1nsc(NC(=O)c2ccc(-c3cccc(Cl)c3)o2)n1 | 15 | -23 | 3 | 29* | -9 | 0 | -2
COc1cnc(-c2ccccn2)nc1Oc1ccccc1 | 0 | -1 | 0 | 23* | 7 | 17* | -3
COc1ccc(Cn2c(SCc3ccccc3C)nc3cc(OC)c(OC)cc3c2=N)cc1 | -10 | -5 | 3 | 30* | 70* | 3 | -1
O=C(COc1coc(CN2CCCc3ccccc32)cc1=O)Nc1ccc([N+](=O)[O-])cc1 | -12 | 22 | -2 | 21* | 0 | 4 | -4
Cc1c(/C=N/n2cnnc2)c2ccccc2n1CCOc1ccc(Cl)cc1 | 6 | 3 | 4 | 29* | 23 | 4 | -3
CCC(CC)CN1CCC(CN2C(=S)NC[C@@H]2Cc2ccccc2)CC1 | 0 | x | x | x | x | x | x
C[C@H](CO)N1C[C@H](C)[C@H](CN(C)C(=O)C2CCCCC2)OCc2cnnn2CCCC1=O | -10 | x | x | x | x | x | x
O=C(O)c1cc(-c2ccc(N3CCOCC3)cc2)nn1-c1ccccc1Cl | -2 | -6 | -2 | 34* | 3 | 38* | 0
CCCC(=O)NC(c1ccccc1Cl)c1ccc2cccnc2c1O (centres undefined) | -23 | 7 | 4 | 20* | -4 | 10 | -3
Cc1ccc(C)c(Cn2nnc3c(=O)[nH]c(C(=O)NCc4ccco4)nc32)c1 | 7 | 1 | 1 | 19* | -9 | 4 | -5
Cc1[nH]c2ccccc2c1C(=O)C(C)OC(=O)C1CCC1 (centres undefined) | -3 | 4 | 5 | 28* | 12 | 0 | -1
CC(C)(C)OC(=O)N[C@@H](CCCCNC(=O)OCc1ccccc1)c1nnc([C@H](CCCCNC(=O)OCc2ccccc2)NC(=O)OC(C)(C)C)o1 | x | 4 | 5 | 23* | 13 | 13 | 2
Cn1c(=O)c(C(=O)NNC(=O)c2ccccc2Br)c(O)c2ccccc21 | -16 | -2 | 1 | 20* | 7 | 15 | -3
